Assay results taken from publication PMC4059272 (Journal of Medicinal Chemistry, 2014).

How the values were obtained:
[1] = system: MCF-7:WS8 cells; test: DNA based growth assay, combination treatments with 10^–10 M E2; assay type: cell-based, human; conditions: for inhibition of 10^–10 M E2-induced growth: MCF-7:WS8, at 10^–6 M
[2] = system: pS2 gene; test: RT-PCR of estrogen-responsive gene pS2 in MCF-7:WS8 cells; assay type: cell-based, human; conditions: MCF-7:WS8, 48 h; E2 at 10^–10 M, other compounds at 10^–6 M
Outline: (§1)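 MCF-7:WS8 cells kept in phenol-red RPMI 1640 with 10% FBS, glutamine, nonessential amino acids and 6 ng/mL insulin at 37 °C, 5% CO2. Cells were estrogen-starved 3 days, seeded at 300 000 cells/well the day before, and treated 48 h. RNA was taken in Trizol and run as SYBR green real-time PCR with 36B4 as reference.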

[3] = system: PgR gene; test: RT-PCR of estrogen-responsive gene PgR in MCF-7:WS8 cells; assay type: cell-based, human; conditions: MCF-7:WS8, 48 h; E2 at 10^–10 M, other compounds at 10^–6 M
Outline: as §1

[4] = system: GREB1 gene; test: RT-PCR of estrogen-responsive gene GREB1 in MCF-7:WS8 cells; assay type: cell-based, human; conditions: MCF-7:WS8, 48 h; E2 at 10^–10 M, other compounds at 10^–6 M
Outline: as §1

[5] = biological target: T1, ERα (Homo sapiens, UniProt P03372); test: Immunoblotting of ERα protein levels in MCF-7:WS8 cells; assay type: cell-based; conditions: for regulation of ERα protein levels: MCF-7:WS8, 24 h treatment
T1 sequence (P03372 1-595): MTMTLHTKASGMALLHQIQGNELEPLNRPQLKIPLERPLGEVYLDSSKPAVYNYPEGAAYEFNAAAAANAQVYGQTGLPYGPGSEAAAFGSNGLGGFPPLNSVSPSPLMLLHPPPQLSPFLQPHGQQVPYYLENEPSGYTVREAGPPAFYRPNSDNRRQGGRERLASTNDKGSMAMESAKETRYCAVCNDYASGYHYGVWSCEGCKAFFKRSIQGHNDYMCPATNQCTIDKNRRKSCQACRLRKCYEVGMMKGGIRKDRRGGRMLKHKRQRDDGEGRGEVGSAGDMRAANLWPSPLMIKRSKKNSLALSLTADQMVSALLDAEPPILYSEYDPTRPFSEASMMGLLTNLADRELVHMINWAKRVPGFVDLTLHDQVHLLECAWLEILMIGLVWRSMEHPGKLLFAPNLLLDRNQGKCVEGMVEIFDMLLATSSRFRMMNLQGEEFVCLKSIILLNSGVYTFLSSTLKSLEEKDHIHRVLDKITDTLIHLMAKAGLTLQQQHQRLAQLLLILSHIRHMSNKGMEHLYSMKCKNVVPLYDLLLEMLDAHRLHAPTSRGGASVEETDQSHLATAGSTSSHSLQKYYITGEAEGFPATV

[6] = system: MCF-7:WS8 cells; test: DNA quantification growth assay, compounds alone; assay type: cell-based, human; conditions: for estrogenic properties on cell growth: MCF-7:WS8, compounds alone, concentration range 10^–12–10^–6 M
[7] = system: prolactin gene (Prl); test: RT-PCR of prolactin; assay type: cell-based, rat; conditions: GH3 cells, top concentration of 10^–6 M, with 1 nM E2

SMILES	inhibition of E2-stimulated cell growth at top concentration ([1]; MCF-7:WS8, 10^–6 M compound with 10^–10 M E2)	effect on pS2 mRNA expression [2]	effect on PgR mRNA expression [3]	effect on GREB1 mRNA expression [4]	regulation of ERα protein levels [5]	partial agonist growth level, % max of E2 curve ([6]; MCF-7:WS8, over the range 10^–12–10^–9 M) [%]	inhibition of 1 nM E2-induced Prl gene up-regulation [7]	estrogenic properties on cell growth [6]	inhibition of 10^–10 M E2-induced growth [1]	reduction (down-regulation) of ERα level by densitometry ([5]; MCF-7:WS8, 24 h, E2 at 1 nM)
CNCCOc1ccc2c(c1)CCCC(c1ccccc1)=C2c1ccc(O)cc1 [EFREndox, 4-(3-(2-(Methylamino)ethoxy)-8-phenyl-6,7-dihydro-5H-benzocyclohepten-9-yl)phenol]	about 10%	induce expression	induce expression	induce expression	–	–	–	–	–	–
CN(C)CCOc1ccc2c(c1)CCCC(c1ccccc1)=C2c1ccc(O)cc1 [EFR4OHT]	–	induce expression	induce expression	induce expression	–	–	–	–	–	–
C[C@]12CC[C@@H]3c4ccc(O)cc4CC[C@H]3[C@@H]1CC[C@@H]2O [E2, 17β-estradiol]	–	induced expression	induced expression	induced expression	–	–	–	–	–	–
CCC(=C(c1ccc(O)cc1)c1ccc(O)cc1)c1ccccc1 [BPTPE]	–	partial estrogenic effect	partial estrogenic effect	partial estrogenic effect	up-regulated the protein levels	50	–	–	–	–
CNCCOc1ccc(C2=C(c3ccccc3)CCCc3cc(O)ccc32)cc1 [ZFREndox, 9-(4-(2-(Methylamino)ethoxy)phenyl)-8-phenyl-6,7-dihydro-5H-benzocyclohepten-3-ol]	–	no significant effect	–	no significant effect	–	–	completely inhibit	no estrogenic properties	–	–
CCC(=C(c1ccc(O)cc1)c1ccc(OCCN(C)C)cc1)c1ccccc1 [4OHT, 4-hydroxytamoxifen]	–	no significant effect	–	no significant effect	–	–	completely inhibit	no estrogenic properties	completely	–
CCOc1ccc2c(c1)CCCC(c1ccccc1)=C2c1ccc(OCCN(C)C)cc1 [ZFR4OHT]	–	no significant effect	–	no significant effect	–	–	completely inhibit	no estrogenic properties	–	–
CCC(=C(c1ccc(O)cc1)c1ccc(O)cc1)c1ccc(O)cc1 [3OHTPE]	–	partial estrogenic effect	partial estrogenic effect	partial estrogenic effect	up-regulated the protein levels	–	–	–	–	–
CC/C(=C(\c1ccc(O)cc1)c1ccc(OCCNC)cc1)c1ccccc1 [Endoxifen, 4-hydroxy-N-desmethyltamoxifen]	–	–	–	–	up-regulation	–	–	no estrogenic properties	completely	–
C[C@]12CC[C@@H]3c4ccc(O)cc4C[C@@H](CCCCCCCCC[S+]([O-])CCCC(F)(F)C(F)(F)F)[C@H]3[C@@H]1CC[C@@H]2O (stereo partly drawn) [Fulvestrant]	–	–	–	–	–	–	–	–	–	more than 90%
